This passage reports minimal effective dose, IC50 and ED50 results from ChEMBL document CHEMBL1125896, “2-(oxadiazolyl)- and 2-(thiazolyl)imidazo[1,2-a]pyrimidines as agonists and inverse agonists at benzodiazepine receptors” (J Med Chem, 1991).

In assay [1] the test system is Rattus norvegicus. Description: Minimum effective dose on oral administration. It counts as functional. Conditions: read-out: MED. In outline:
(§1)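 Food-motivated conflict test in trained Lister rats: five alternating 4-min FI30 unpunished and five 3-min FR5 punished components. Dosing po 30 min before testing, first at 50 mg/kg in four rats, then at decreasing doses (20, 10, 5, 2, 1 mg/kg) if active. MED is the dose giving a significant rise in punished responding (Mann-Whitney U).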

The target in assay [2] is GABA-A receptor; anion channel. Description: Binding affinity towards benzodiazepine receptor by the displacement of [3H]flunitrazepam from rat brain preparations. In general terms: Displacement assays read how much labelled ligand stays bound in the presence of the test substance.
The subject of assay [3] is Rattus norvegicus. Put plainly: Compound was tested for conflict antagonism of chlordiazepoxide (CDZP) at 10 mg/kg orally. The note with it: po, read-out: MED. Type of assay: functional. In outline: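 Food-motivated conflict test in trained Lister rats: test compound given po with 10 mg/kg po chlordiazepoxide. Effect compared with chlordiazepoxide alone in the same rats in separate assays. Schedule of five alternating 4-min FI30 unpunished and five 3-min FR5 punished components.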

The species entered for assay [4] is Mus musculus. Description: Sedative/muscle relaxant effects in male CD-1 mice was assessed with a Ugo Basile rotating drum and the dose causing 50% decrease in time (ED50) was evaluated. Type of assay: functional. The method in brief:
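Rotating drum of 3 cm diameter at 16 rev/min; time on drum recorded 1 h after dosing. Mean for groups of 10 mice expressed as percentage of control group mean.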

The species named for assay [5] is Mus musculus. Description: Dose of leptazol-inducing tonic seizures in CD-1 mice was determined and represented as ED50. Type of assay: functional.
In assay [6] the test system is Rattus norvegicus. Description: Compound was tested for the minimum effective dose (MED) on oral administration; value ranges from 2-5 mg/Kg. Type of assay: functional. Conditions: read-out: MED. In outline:
as §1

In assay [7] the test system is Mus musculus. Description: Intraperitoneal dose of leptazol-inducing tonic seizures in CD-1 mice was determined and represented as ED50. Type of assay: functional. Conditions: ip.
Assay [8] concerns Rattus norvegicus. Description: Compound was tested for the minimum effective dose (MED) on oral administration; value ranges from 10-50 mg/Kg. Type of assay: functional. Conditions: read-out: MED. In outline: as §1
The species named for assay [9] is Mus musculus. Description: The dose of leptazol-inducing tonic seizures in CD-1 mice was determined and represented as ED50. Type of assay: functional.
Assay [10] relates to Rattus norvegicus. Put plainly: Compound was tested for the minimum effective dose (MED) on oral administration; value ranges from 1-2 mg/Kg. Type of assay: functional. The note with it: read-out: MED. The method in brief:
as §1

The species entered for assay [11] is Mus musculus. Description: Sedative/muscle relaxant effects in male CD-1 mice was assessed with a Ugo Basile rotating drum and the dose causing 50% decrease in time (ED50) was calculated. Type of assay: functional. The method in brief:
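Male CD-1 mice, groups of 10, were placed on a rotating drum (3 cm diameter, 16 rev/min) 1 h after dosing and their time on the drum was recorded. The group mean was expressed as a percentage of the control group mean. The dose giving a 50% decrease came from best-fit lines through at least three dose-effect points, with 95% confidence limits by Litchfield and Wilcoxon.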

pIC50: −log10 of the molar value.

With `CCc1c(OC)nc2nc(-c3cnco3)cn2c1C`, the minimal effective dose in the assay with Rattus norvegicus [1] was > 50 mg/kg. In [2], this compound showed a pIC50 of 5.60.

`CCc1c(OC)nc2nc(-c3noc(C)n3)c(Br)n2c1C`: the minimal effective dose in the assay on Rattus norvegicus [1] stood at 10 mg/kg. This compound showed a pIC50 in [2] of 5.00.

With `CCc1c(OC)nc2nc(-c3noc(C)n3)c(Cl)n2c1C`, the minimal effective dose with Rattus norvegicus [1] stood at 10 mg/kg. The compound also had a pIC50 in assay [2] of 5.00.

Turning to `CCc1c(OC)nc2nc(-c3cc(C)no3)cn2c1C`, the minimal effective dose with Rattus norvegicus [1] turned out to be 50 mg/kg. The same compound had a pIC50 in [2] of 5.35.

With `C=CCc1c(OC)nc2nc(-c3nc(C)cs3)cn2c1C`, the minimal effective dose in the assay on Rattus norvegicus [3] and in the assay on Rattus norvegicus [1] was > 50 mg/kg in each case. The compound further showed a pIC50 in assay [2] of 7.00.

For `CCc1c(OC)nc2nc(-c3nnc(C)o3)cn2c1C`, the ED50 is > 200 mg/kg in the assay listed under Mus musculus [4] and 20 mg/kg in the assay listed under Mus musculus [5]. In the assay with Rattus norvegicus [1], the minimal effective dose was 2 mg/kg.

In the case of `CCc1c(OC)nc2nc(-c3n[nH]c(C)n3)cn2c1C`, in the assay on Rattus norvegicus [1], the minimal effective dose was > 50 mg/kg. Also, the pIC50 in assay [2] is < 5.00.

For the compound `CCOC(=O)c1csc(-c2cn3c(C)c(CC)c(OC)nc3n2)n1`, in the assay on Rattus norvegicus [1], the minimal effective dose is > 50 mg/kg. In [2], this compound showed a negative-log IC50 (pIC50) of 5.55.

As to `CCc1c(OC)nc2nc(-c3nc(C)c(C)s3)cn2c1C`, the minimal effective dose with Rattus norvegicus [3] and in the assay on Rattus norvegicus [1] was > 50 mg/kg throughout. Also, the pIC50 in assay [2] was 5.60.

`CCc1c(OC)nc2nc(-c3noc(C)n3)cn2c1C` [FASIPLON]: the results for the ED50 in the assay listed under Mus musculus [4] and in the assay filed under Mus musculus [5] were 17 mg/kg and 7.4 mg/kg, respectively. In the assay with Rattus norvegicus [6], the minimal effective dose turned out to be 2 mg/kg. In assay [2], this compound had a pIC50 of 6.30.

As for `COc1nc2nc(-c3nnc(C)o3)cn2c2c1CCCC2`, the minimal effective dose in the assay with Rattus norvegicus [1] is > 50 mg/kg. This compound also showed a pIC50 in assay [2] of 5.49.

As for `C=CCc1c(OC)nc2nc(-c3nnc(C)o3)cn2c1C`, in the assay on Rattus norvegicus [1], the minimal effective dose is 10 mg/kg. The compound further gave a pIC50 in [2] of 5.60.

As to `CCc1c(SC)nc2nc(-c3nc(C)cs3)cn2c1C`, the minimal effective dose was 50 mg/kg in the assay on Rattus norvegicus [3] and > 50 mg/kg in the assay on Rattus norvegicus [1]. The pIC50 in assay [2] is 7.10.

As for `CCc1c(OC)nc2nc(-c3nc(C)cs3)cn2c1C`, the minimal effective dose was 10 mg/kg with Rattus norvegicus [3] and > 50 mg/kg in the assay with Rattus norvegicus [1]. This compound gave an ED50 with Mus musculus [7] of 1.7 mg/kg. Also, the negative logarithm of the IC50 (pIC50) in [2] is 6.95.

Consider `CCCc1nnc(-c2cn3c(C)c(CC)c(OC)nc3n2)o1`, for which, in the assay on Rattus norvegicus [1], the minimal effective dose was 50 mg/kg. In addition, the pIC50 in assay [2] is < 5.00.

As to `CCc1c(SC)nc2nc(-c3noc(C)n3)cn2c1C`, the minimal effective dose in the assay on Rattus norvegicus [1] worked out at 2 mg/kg. In [2], this compound showed a pIC50 of 6.80.

For `CCc1c(OC)nc2nc(-c3nnc(-c4ccccc4)o3)cn2c1C`, the minimal effective dose in the assay on Rattus norvegicus [1] was > 50 mg/kg. Besides, the pIC50 in [2] is < 5.00.

`C/C=C/c1c(OC)nc2nc(-c3nnc(C)o3)cn2c1C`: the minimal effective dose in the assay on Rattus norvegicus [1] is > 50 mg/kg. In assay [2], the pIC50 was < 5.00.

On to `CCc1c(OC)nc2nc(-c3nnc(C(F)(F)F)o3)cn2c1C`, for which the minimal effective dose with Rattus norvegicus [8] was 10 mg/kg. Moreover, in [2], the pIC50 is < 5.00.

As to `CCc1c(OC)nc2nc(-c3nnc(C)s3)cn2c1C`, the minimal effective dose with Rattus norvegicus [6] was determined as 2 mg/kg. For the same compound, in assay [2], the pIC50 is < 5.00.

Turning to `COc1nc2nc(-c3noc(C)n3)cn2c2c1CCCC2` [TANIPLON], the figures for the ED50 in the assay listed under Mus musculus [4] and in the assay listed under Mus musculus [5] were > 100 mg/kg and 55 mg/kg, respectively. Besides, the minimal effective dose with Rattus norvegicus [1] stood at 5 mg/kg. Also, the pIC50 in [2] is 6.25.

For the compound `CCc1c(OC)nc2nc(-c3nccs3)cn2c1C`, the minimal effective dose in the assay with Rattus norvegicus [3] is 10 mg/kg. In assay [2], this compound gave a pIC50 of 6.70.

Turning to `CCc1c(OC)nc2nc(-c3noc(C(F)(F)F)n3)cn2c1C`, the ED50 in the assay listed under Mus musculus [4] was > 200 mg/kg; in the assay listed under Mus musculus [9] it was 70 mg/kg. Also, the minimal effective dose in the assay on Rattus norvegicus [10] was 1 mg/kg.

For `CCc1nnc(-c2cn3c(C)c(CC)c(OC)nc3n2)o1`, the minimal effective dose in the assay on Rattus norvegicus [1] came to 50 mg/kg. In [2], the pIC50 is < 5.00.

`CCc1c(OC)nc2nc(-c3cc(C)[nH]n3)cn2c1C`: the minimal effective dose in the assay with Rattus norvegicus [1] is > 50 mg/kg. In addition, in assay [2], the pIC50 is 5.30.

As to `CCc1c(SC)nc2nc(-c3nnc(C)o3)cn2c1C`, the minimal effective dose in the assay on Rattus norvegicus [1] came out at 5 mg/kg. This compound also showed a pIC50 in [2] of 6.49.

Regarding `CCc1c(OC)nc2nc(-c3nc(C(F)(F)F)cs3)cn2c1C`, the minimal effective dose in the assay with Rattus norvegicus [3] and with Rattus norvegicus [1] was > 50 mg/kg throughout. The same compound gave a pIC50 in [2] of 5.70.

As to `C=CCc1c(OC)nc2nc(-c3noc(C)n3)cn2c1C`, the minimal effective dose in the assay with Rattus norvegicus [1] was found to be 10 mg/kg. In [2], the pIC50 is 6.25.

Turning to `COc1nc2nc(-c3nc(C)cs3)cn2c2c1CCCC2`, the minimal effective dose in the assay with Rattus norvegicus [3] and in the assay with Rattus norvegicus [1] was > 50 mg/kg in each case. In addition, the pIC50 in assay [2] is 7.66.

Take `CCCc1c(OC)nc2nc(-c3noc(C)n3)cn2c1C`: the ED50 turned out to be 16.5 mg/kg in the assay listed under Mus musculus [4] and 13 mg/kg in the assay listed under Mus musculus [5]. The minimal effective dose with Rattus norvegicus [1] stood at 5 mg/kg. The compound further gave a negative logarithm of the IC50 (pIC50) in assay [2] of 5.80.

As to `CCc1c(OC)nc2nc(-c3nc(C)no3)cn2c1C`, the ED50 in the assay listed under Mus musculus [4] is > 100 mg/kg; in the assay filed under Mus musculus [5], 14 mg/kg. Further, the minimal effective dose in the assay on Rattus norvegicus [1] came to 5 mg/kg. The pIC50 in [2] was 6.20.

As for `CCCc1c(OC)nc2nc(-c3nnc(C)o3)cn2c1C`, in the assay on Rattus norvegicus [1], the minimal effective dose was found to be 10 mg/kg. In assay [2], the negative-log IC50 (pIC50) is 5.10.

For `CNC1=Nc2ccc(Cl)cc2C(c2ccccc2)=[N+]([O-])C1` [CHLORDIAZEPOXIDE], the ED50 in the assay listed under Mus musculus [11] is 6.8 mg/kg; in the assay filed under Mus musculus [9], 1.9 mg/kg. Also, the minimal effective dose with Rattus norvegicus [1] was determined as 2 mg/kg.

With `CCc1c(OC)nc2nc(-c3nnco3)cn2c1C`, the minimal effective dose in the assay on Rattus norvegicus [1] was > 50 mg/kg. The same compound gave a pIC50 in assay [2] of 5.00.

Regarding `CCc1csc(-c2cn3c(C)c(CC)c(OC)nc3n2)n1`, the minimal effective dose in the assay with Rattus norvegicus [3] and in the assay with Rattus norvegicus [1] was 50 mg/kg in each case. In assay [2], this compound had a pIC50 of 6.66.

`CCCc1c(OC)nc2nc(-c3nc(C)cs3)cn2c1C`: the figures for the minimal effective dose with Rattus norvegicus [3] and in the assay with Rattus norvegicus [1] were 50 mg/kg and > 50 mg/kg, respectively. The compound further had a pIC50 in assay [2] of 7.00.

The term pIC50 denotes −log10 of the IC50, conventionally taken in molar units. High values mean a low IC50, low ones a high IC50. What is called ED50 is the midpoint of the dose-response relation.
